From ChEMBL document CHEMBL1133605, “3,5-Bis(trifluoromethyl)pyrazoles: a novel class of NFAT transcription factor regulator” (J Med Chem, 2000)

Key:
Homo sapiens [1] = species: Homo sapiens; assay: Inhibition of interleukin-2 (IL-2) synthesis in human whole blood stimulated by PMA/ionomycin.; type: functional
Method in brief: (§1)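 Heparinized human whole blood was added to serially diluted compound and stimulated with a PMA (50 ng/mL) plus ionomycin mixture. After 24 h, plasma was collected by centrifugation and IL-2 was measured by in-house ELISA.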

Homo sapiens [2] = species: Homo sapiens; assay: In vitro protein binding in human serum at 5 ug/ml; type: ADME
Method in brief: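 Samples were incubated 30 min at room temperature, then ultrafiltered through a 30 000 MW cutoff device at 2000g for 25 min at room temperature. Free drug in the filtrate was quantified by HPLC.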

[3] = Oral bioavailability in rat (dose 4 mg/kg); type: ADME, organism-based; conditions: in vivo
[4] = Maximum concentration in rat at 4 mpk upon peroral administration; type: ADME, organism-based; design: dose 4 mpk, route oral; conditions: in vivo, po, 4 mg/kg
[5] = Half-life in rat at 4 mpk upon peroral administration; type: ADME, organism-based; conditions: in vivo, po, 4 mg/kg
[6] = Area under curve in rat at 4 mpk upon peroral administration; type: ADME, organism-based; conditions: in vivo, po, 4 mg/kg
[7] = Resistance evaluated in an ascaris-induced nonhuman primate model of asthma after 6 hour at 30 mg/kg dose; type: functional
Method in brief: (§2)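 Antigen (Ascaris) inhalation challenge in nonhuman primates, with oral gavage dosing at -26, -2 and +22 h relative to inhalation. Respiratory system resistance was measured at baseline, at +10 min (immediate response) and at +6 h (late phase). Data are mean percentage inhibition versus crossover vehicle control, with paired t-test.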

[8] = Resistance evaluated in an ascaris-induced nonhuman primate model of asthma after 10 min at 30 mg/kg dose; type: functional; method in brief: as §2
[9] = Bronchoalveolar lavages was collected after 6 hr in an ascaris-induced nonhuman primate model of asthma at 30 mg/kg dose (for IL-8); type: functional
Method in brief: (§3)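 Ascaris-induced asthma model in nonhuman primates. Dosing by oral gavage at -26, -2 and +22 h relative to antigen inhalation. Bronchoalveolar lavage was taken at day -5 (baseline), at +6 h for IL-5, IL-8 and eotaxin, and at +48 h for eosinophil influx. Data are mean percentage inhibition versus crossover vehicle control, with paired t-test.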

[10] = Bronchoalveolar lavages was collected after 48 hr in an ascaris-induced nonhuman primate model of asthma (for eosinophil influx, eos) at 25 mg/kg dose; type: functional; conditions: dose 30 mg/kg; in the assay text read “30 mg/kg” for “25 mg/kg”; method in brief: as §3
[11] = Bronchoalveolar lavages was collected after 6 hr in an ascaris-induced nonhuman primate model of asthma at 30 mg/kg dose (for eotaxin); type: functional; method in brief: as §3
[12] = Bronchoalveolar lavages was collected after 6 hr in an ascaris-induced nonhuman primate model of asthma at 30 mg/kg dose (for IL-5); type: functional; method in brief: as §3
Homo sapiens [13] = species: Homo sapiens; assay: Tested for interleukin-2 (IL-2) synthesis inhibition in human whole blood stimulated by PMA/ionomycin.; type: functional; method in brief: as §1
[14] = Bronchoalveolar lavages was collected after 6 hr in an ascaris-induced nonhuman primate model of asthma at 25 mg/kg dose (for eotaxin); type: functional; method in brief: as §3
[15] = Bronchoalveolar lavages was collected after 48 hr (for eosinophil influx, eos) at 25 mg/kg dose; type: functional; method in brief: as §3
[16] = Bronchoalveolar lavages was collected after 6 hr in an ascaris-induced nonhuman primate model of asthma at 25 mg/kg dose (for IL-5); type: functional; method in brief: as §3
[17] = Resistance evaluated in an ascaris-induced nonhuman primate model of asthma after 6 hour at 25 mg/kg dose; type: functional; method in brief: as §2
[18] = Resistance evaluated in an ascaris-induced nonhuman primate model of asthma after 10 min at 1 mg/kg dose; type: functional; method in brief: as §2
[19] = Inhibition of eosinophil influx in bronchoalveolar lavage after 48 hr at 1 mg/kg dose
[20] = Resistance evaluated in an ascaris-induced nonhuman primate model of asthma after 6 hour at 1 mg/kg dose; type: functional; method in brief: as §2
[21] = Bronchoalveolar lavages was collected after 6 hr in an ascaris-induced nonhuman primate model of asthma at 1 mg/kg dose (for IL-8); type: functional; method in brief: as §3
[22] = Bronchoalveolar lavages was collected after 6 hr in an ascaris-induced nonhuman primate model of asthma at 1 mg/kg dose (for IL-5); type: functional; method in brief: as §3
[23] = Bronchoalveolar lavages was collected after 6 hr in an ascaris-induced nonhuman primate model of asthma at 1 mg/kg dose (for eotaxin); type: functional; method in brief: as §3

| IC50 (Homo sapiens [1]) | Binding (Homo sapiens [2]) | bioavailability [3] | Cmax [4] | half-life [5] | AUC [6] | Structure (SMILES) | also measured |
| --- | --- | --- | --- | --- | --- | --- | --- |
| 944 nM | – | 63% | 870 ng/mL | 5.2 h | 7790 ng·h/mL | CSc1cc(C(F)(F)F)nn1-c1ccc(NC(=O)c2ccncc2F)cc1 | – |
| 304 nM | – | 31% | 280 ng/mL | 6.2 h | 3240 ng·h/mL | N#Cc1cc(C(F)(F)F)nn1-c1ccc(NC(=O)c2ccccc2F)cc1 | – |
| 440 nM | – | 18% | 220 ng/mL | 1.7 h | 310 ng·h/mL | O=C(Nc1ccc(-n2nc(C(F)(F)F)cc2[N+](=O)[O-])cc1)c1ccncc1F | – |
| 496 nM | 99.7% | – | – | – | – | O=C(Nc1ccc(-n2nc(C(F)(F)F)cc2C(F)(F)F)cc1)c1ccncc1F | – |
| 182 nM | – | 74% | 610 ng/mL | 6.8 h | 7750 ng·h/mL | O=C(Nc1ccc(-n2nc(C(F)(F)F)cc2OC(F)F)cc1)c1ccncc1F | inhibition [7]: 69%; inhibition [8]: 61%; inhibition [9]: 69%; inhibition [10]: 185%; inhibition [11]: 56%; inhibition [12]: 73% |
| 261 nM | – | 68% | 1480 ng/mL | 1 h | 3050 ng·h/mL | COc1cc(C(F)(F)F)nn1-c1ccc(NC(=O)c2ccncc2F)cc1 | – |
| 240 nM | – | 78% | 1090 ng/mL | 4.3 h | 10900 ng·h/mL | N#Cc1cc(C(F)(F)F)nn1-c1ccc(NC(=O)c2ccncc2F)cc1 | – |
| 1580 nM | – | 5% | 120 ng/mL | – | 1110 ng·h/mL | CC(=O)c1cc(C(F)(F)F)nn1-c1ccc(NC(=O)c2ccccc2F)cc1 | – |
| 158 nM | – | 79% | 780 ng/mL | 4.8 h | 11000 ng·h/mL | O=C(Nc1ccc(-n2nc(C(F)(F)F)cc2Cl)cc1)c1ccncc1F | – |
| 288 nM | – | 94% | 1040 ng/mL | 7.2 h | 16400 ng·h/mL | O=C(Nc1ccc(-n2nc(C(F)(F)F)cc2Br)cc1)c1ccncc1F | – |
| 570 nM | – | 26% | 70 ng/mL | – | 970 ng·h/mL | COc1cc(C(F)(F)F)nn1-c1ccc(NC(=O)c2ccccc2F)cc1 | – |

More lines, now with the values behind:

| Structure (SMILES) | IC50 (Homo sapiens [1]) | Binding (Homo sapiens [2]) | bioavailability [3] | Cmax [4] | half-life [5] | AUC [6] | also measured |
| --- | --- | --- | --- | --- | --- | --- | --- |
| O=C(Nc1ccc(-n2nc(C(F)(F)F)cc2C(F)(F)F)cc1)c1ccc(Cl)cc1 | 6030 nM | 99.9% | – | – | – | – | – |
| O=C(Nc1ccc(-n2nc(C(F)(F)F)cc2C(F)(F)F)cc1)c1cc(F)ccc1F | 372 nM | 99.9% | – | – | – | – | – |
| Cc1noc(C)c1C(=O)Nc1ccc(-n2nc(C(F)(F)F)cc2C(F)(F)F)cc1 | 1980 nM | 99.6% | – | – | – | – | – |
| O=C(Nc1ccc(-n2nc(C(F)(F)F)cc2C(F)(F)F)cc1)c1ccccc1Cl | 914 nM | 99.9% | – | – | – | – | – |
| O=C(Nc1ccc(-n2nc(C(F)(F)F)cc2C(F)(F)F)cc1)c1cccc(F)c1F | 405 nM | 99.9% | – | – | – | – | – |
| O=C(Nc1ccc(-n2nc(C(F)(F)F)cc2C(F)(F)F)cc1)c1cc(F)cc(F)c1F | 1470 nM | 99.9% | – | – | – | – | – |
| Cc1nnsc1C(=O)Nc1ccc(-n2nc(C(F)(F)F)cc2C(F)(F)F)cc1 | 1740 nM | 99.8% | – | – | – | – | – |
| O=C(Nc1ccc(-n2[nH]c(C(F)(F)F)cc2=O)cc1)c1ccncc1F | – | – | – | – | – | – | inhibition (Homo sapiens [13]): 16% |
| O=C(Nc1ccc(-n2nc(C(F)(F)F)cc2C(F)(F)F)cc1)c1ccccc1F | 2270 nM | 99.9% | – | – | – | – | – |
| O=C(Nc1ccc(-n2nc(C(F)(F)F)cc2C(F)(F)F)cc1)c1ccncc1 | 701 nM | 99.7% | – | – | – | – | – |
| C/C=C/C[C@@H](C)[C@@H](O)[C@H]1C(=O)N[C@@H](CC)C(=O)N(C)CC(=O)N(C)[C@@H](CC(C)C)C(=O)N[C@@H](C(C)C)C(=O)N(C)[C@@H](CC(C)C)C(=O)N[C@@H](C)C(=O)N[C@H](C)C(=O)N(C)[C@@H](CC(C)C)C(=O)N(C)[C@@H](CC(C)C)C(=O)N(C)[C@@H](C(C)C)C(=O)N1C [CYCLOSPORINE] | – | – | – | – | – | – | inhibition [14]: 62%; inhibition [15]: 137%; inhibition [16]: 92%; inhibition [17]: 90% |
| C[C@]12C=CC(=O)C=C1CC[C@@H]1[C@@H]2[C@@H](O)C[C@@]2(C)[C@H]1CC[C@]2(O)C(=O)CO [PREDNISOLONE] | – | – | – | – | – | – | inhibition [18]: 24%; inhibition [19]: 106%; inhibition [20]: 57%; inhibition [21]: 9%; inhibition [22]: 94%; inhibition [23]: 67% |
